Source: PubChem
SENP1 FRET inh: blocks the human SENP1 SUMO protease catalytic domain; recombinant SENP1 catalytic domain, CyPet-SUMO1-YPet FRET cleavage; inhibition, % at 10 µM; hit rate 0.21% among 360,000; AID 624204;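 active means inhibition at least 30% at 10 µM, raw YFP signal under a set limit, fluorescence ratio 0.5 to 1.5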;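 further: 0% = enzyme with DMSO and 100% = no enzyme wells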
Target sequence (Q9P0U3 419-644 limits assumed): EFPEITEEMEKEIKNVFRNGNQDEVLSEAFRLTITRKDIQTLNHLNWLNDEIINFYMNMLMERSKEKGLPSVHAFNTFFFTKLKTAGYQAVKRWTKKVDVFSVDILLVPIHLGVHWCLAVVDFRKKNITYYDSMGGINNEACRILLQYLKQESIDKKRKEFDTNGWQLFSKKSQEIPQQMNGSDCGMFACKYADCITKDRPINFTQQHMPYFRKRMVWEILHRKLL
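Test system: human SENP1 catalytic domain; medium: Tris pH 8 buffer plus EDTA, NaCl, BME, BSA, NP40, catalase; incubation: 50 min reaction at room temperature; technique: FRET, CFP and YFP emission; controls: no-enzyme low control and enzyme-plus-DMSO high control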
CSN deneddyl inh: CSN deneddylation inhibition. inhibition, % at 12.5 µM. hit rate 0.38% among 360,000. Purified CSN, SCF-Nedd8-OG deneddylation, fluorescence polarization. AID 651999;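 active means pattern-corrected inhibition above about 35%, with an unprinted fluorescence ratio check between 0.5 and 1.5, limit read from the data, passing the limit was not always enough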;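 further: 0% = enzyme with substrate and 100% = substrate without enzyme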
Target sequence (Q92905 whole entry, looked up, one chain of several): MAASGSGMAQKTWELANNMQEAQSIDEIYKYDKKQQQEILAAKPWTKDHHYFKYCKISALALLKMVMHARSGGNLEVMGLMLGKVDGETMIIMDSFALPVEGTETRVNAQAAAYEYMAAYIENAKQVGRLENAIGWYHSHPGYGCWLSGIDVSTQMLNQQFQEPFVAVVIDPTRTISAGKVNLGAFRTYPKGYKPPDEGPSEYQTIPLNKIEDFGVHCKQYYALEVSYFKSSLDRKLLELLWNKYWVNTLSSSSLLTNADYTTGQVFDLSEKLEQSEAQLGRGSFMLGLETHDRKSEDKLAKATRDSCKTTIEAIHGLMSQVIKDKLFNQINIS
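Assay system: purified human Csn5 enzyme expressed in HEK293T cells; measure: % inhibition; also added: SCFSkp2-Nedd8OG substrate at 10 nM final; technique: fluorescence polarization; times: reaction 90 min, room temperature; medium: Tris buffer pH 7.5, NaCl, DTT, Tween-20, trehalose, ovalbumin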
TPT1 inh: blocks Candida albicans tRNA 2'-phosphotransferase; inhibition, % at 5 µM; recombinant caTPT1, FP RNA substrate dephosphorylation; hit rate 0.81% among 300,000;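 active means inhibition above the mean of all tested compounds plus 3 SD, set per screening campaign, cut at about 24% in these data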;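 further: plate controls were DMSO alone for no effect and ferristatin control at 100 nM for full effect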
HNF4A DNA FP: change in binding of human HNF4 alpha to DNA. hit rate 0.3% among 360,000. HNF4a-FITC DNA binding, fluorescence polarization, 1 h. activity change, % at 10 µM. AID 1224865; in the data active means activity change above about 30%, passing the limit was not always enough
Rpn11 inh: Rpn11 (human) deubiquitinase inhibition | human 26S proteasome, Ub4-pepOG fluorescence polarization; 20S core pre-blocked with epoxomicin | inhibition, % at 20 µM | hit rate 0.59% among 360,000;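 active means inhibition at 20 µM, scaled to each plate's controls, above about 33%, limit read from the data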
ATG4B inh: blocks human ATG4B protease cleavage of LC3 substrate; Q9Y4P1; ATG4B cleavage of LC3-PLA2, NBD-HPC fluorescence, 1 h; inhibition, % at 8.33 µM; hit rate 0.51% among 340,000; AID 504462; in the data active means inhibition above about 40%
ATG4B conf: confirmation of human ATG4B inhibitors; hit rate 92% among 320; shares compounds with ATG4B inh; inhibition, % at 8.33 µM; AID 504757; ATG4B protease fluorescent substrate cleavage assay; in the data active means inhibition above about 39%
PLA2 ctr: counter-screen for ATG4B inhibitors: human phospholipase A2; shares compounds with ATG4B inh; purified PLA2, NBD-C6-HPC fluorescence, 45 min; inhibition, % at 8.33 µM; hit rate 66% among 1,600; in the data active means inhibition above about 50%
* hit, by the source's call; / = not tested or not shown; ! = a repeat was not active. An excerpt weighted towards active compounds, which were near 2% of everything screened.

SMILES	SENP1 FRET inh	CSN deneddyl inh	TPT1 inh	HNF4A DNA FP	Rpn11 inh	ATG4B inh	PLA2 ctr	others
Cc1ccc(S(=O)(=O)Nc2ccccc2N=Cc2c(F)c(F)c(F)c(F)c2F)cc1	0.7	-2.5	/	-1.8	2.5	12.8	/
NS(=O)(=O)c1cccc(NC(=O)COC(=O)c2ccccc2SCC(=O)N2CCCC2)c1	-7.7	-1.3	/	1.8	-0.4	-3.2	/
CC(C)NC(=O)NC(=O)CSc1nnc(COc2ccccc2F)n1C(C)C1CC2CCC1C2 (stereo not given)	-0.7	0.0	-3.3	-5.3	0.4	42.2*	43.5
COc1ccc(O)c(C(=O)c2cnn(C(=O)c3cccc(N(C)C)c3)c2)c1	-51.7	6.0	/	-1.9	5.9	-5.8	/
O=C(O)c1cc([N+](=O)[O-])ccc1NCc1ccccc1Cl	0.3	-4.8	-2.3	4.6	-3.7	48.3*	45.3	ATG4B conf=63.8*
COc1ccc(C2=CC3=C(Br)C(=O)C(C)(OC(=O)c4ccc(Cl)nc4)C(=O)C3=CO2)cc1 (stereo not given)	/	/	8.6	/	/	66.5*	58.7*
O=C(Nc1nnc(SCc2cccc3ccccc23)s1)C1COc2ccccc2O1 (stereo not given)	1.0	-15.2	-1.0	-3.4	-3.9	44.1*	61.8*
O=C(O)CSc1nc2sc3c(c2c(=O)n1-c1ccccc1)CCC3	-0.5	2.8	-0.6	-5.3	0.4	4.6	/
Cc1ccccc1CSc1nnc(NC(=O)C2COc3ccccc3O2)s1 (stereo not given)	1.7	3.0	-1.8	2.7	-7.1	48.6*	60.5*
Nc1c(N2CCN(c3ccccc3)CC2)c2ccccc2oc1=O	0.8	-1.1	1.2	-2.8	-4.6	42.9*	44.2	ATG4B conf=78.5*
CCc1ccccc1NC(=S)NC1CC2CCCC(C1)N2Cc1cccs1 (stereo not given)	1.8	-1.2	-2.9	-1.8	-5.3	48.2*	47.9
O=C(CC[C@H]1O[C@@H](n2cnc3c(NC(=O)c4ccccc4)ncnc32)[C@H](O)[C@@H]1O)NCCCN1CCOCC1	1.3	-0.3	/	-3.0	0.1	/	/
COc1ccc(C(C)(O)c2nc(-c3ccc(F)cc3OC)cs2)cc1 (stereo not given)	0.9	-2.6	/	-4.7	2.5	/	/
NC(=O)C1CCN(c2nc(-c3cc4ccccc4o3)cs2)CC1	-70.7	5.4	/	-2.3	1.8	45.3*	49.5
CS(=O)(=O)Nc1ccc(C2=NN(C(=O)C3CCCCC3)C(c3cccs3)C2)cc1 (stereo not given)	-0.3	-3.1	1.5	1.6	21.3	76.7*	80.8*
O=C(NC1CCCCC1)C(C1CC1)n1c(=O)c(-c2ccccc2)nc2ccccc21 (stereo not given)	-1.8	1.1	/	2.8	/	/	/
Cc1cc(OCC(=O)OC(C)C(=O)NC2CC2)c(C(C)C)cc1Cl (stereo not given)	4.3	-0.9	/	1.2	-2.1	/	/
O=C1NC(c2ccc(Cl)cc2)Oc2ccccc21 (stereo not given)	2.4	7.5	1.4	-0.2	2.8	1.2	/
CC(=O)c1ccc2cc3c(cc2c1)OCO3	0.0	2.7	/	3.1	2.8	/	/
COC(=O)CSc1nc2cc(Cl)ccc2c(=O)n1C1CCCC1	-0.1	0.9	-3.0	-1.8	9.5	45.9*	26.4	ATG4B conf=60.6*
O=C(Oc1c(-c2ccccc2)oc2ccccc2c1=O)c1ccccc1	1.2	-12.3	1.9	4.3	7.9	45.1*	64.0*
O=C(CCc1nc(-c2cccs2)no1)NCc1ccc(F)cc1Cl	-0.3	2.2	-0.8	-0.9	5.3	43.0*	53.9*
Oc1ccc(-c2csc(Nc3ccc4c(c3)OCO4)n2)c(O)c1	-2.9	-1.7	/	-1.4	3.3	42.4*	59.3*
Cc1ccccc1S(=O)(=O)Nc1nc2ccccc2nc1N1CCc2ccccc2C1	-16.3	7.8	-1.3	-1.2	5.8	43.1*	28.9	ATG4B conf=62.0*
CC1(C)NC(=S)NC1=S	-1.5	-2.8	/	2.5	-0.5	2.0	/
SMILES	SENP1 FRET inh	CSN deneddyl inh	TPT1 inh	HNF4A DNA FP	Rpn11 inh	ATG4B inh	PLA2 ctr	others
COCCCn1c(=N)c(C(N)=S)cc2c(=O)n3cccc(C)c3nc21	-43.5	-2.2	7.6	-4.6	12.2	-2.3	/
CC(=O)c1ccc(N2CCN(C(=O)c3cc(S(=O)(=O)N4CCOCC4)ccc3C)CC2)cc1	0.1	-0.3	/	-0.8	0.2	11.4	/
Cc1ccc(C(=O)O/N=C2\CCCc3ccccc32)cc1	4.7	-0.2	3.5	4.7	1.6	42.6*	47.6	ATG4B conf=57.8*
CC(C)Cc1cc(C(=O)N2CCCC(CO)(Cc3ccc(F)cc3F)C2)n[nH]1 (stereo not given)	-0.6	-6.5	-5.8	-1.1	-0.9	3.2	/
CC(C)(O)c1ccccc1CC[C@@H](SCC1(CC(=O)O)CC1)c1cccc(/C=C/c2ccc3ccc(Cl)cc3n2)c1	-0.8	-4.2	-0.3	-2.1	6.0	91.7*	91.7*
N#CCC(=O)Nc1ccc(C(=O)NCc2cccc(Cl)c2)cc1	-49.3	8.7	8.8	2.4	9.6	52.8*	71.2*
CCOc1ccc(CNC(=O)CN2C(=O)CSc3ccc(S(=O)(=O)N4CCOCC4)cc32)cc1OC	0.2	-1.3	-2.1	0.6	1.9	-8.3	/
CC(C)(C)c1ccc(OC(=O)c2ccccc2)cc1	2.5	3.9	0.1	-3.8	9.0	67.5*	64.3*
COc1ccc(CNC(=O)c2cccc(N3CCCC3=O)c2)cc1	3.1	2.1	-2.5	0.3	2.4	5.5	/
CCN1CCc2nc(NC(=O)Cc3ccc4c(c3)OCCO4)sc2C1	-141.0	-1.7	-0.3	14.2	11.2	-3.7	/
CC(C)c1ccc(C2NC(=O)c3ccccc3O2)cc1 (stereo not given)	4.1	-0.9	-0.5	-2.4	6.0	40.5*	40.3
N#Cc1c(-c2cccc(Br)c2)cc(-c2ccco2)[nH]c1=O	-22.4	35.7*	4.2	-9.1	11.9	/	41.0
Cc1cc(C(=O)Cn2cnc3ccccc3c2=O)c(C)n1C1CC1	-0.7	2.4	3.0	3.7	-0.9	3.1	/
CC(NC(=O)/C(C#N)=C/c1ccc([N+](=O)[O-])o1)c1ccccc1 (stereo not given)	-72.7	18.2	22.9	12.7	39.7	-9.5	/
Cn1cc([C@]2(O)C(=O)Nc3cccc(Cl)c32)c2ccccc21	2.2	2.0	/	-2.0	/	/	/
O=C(COC(=O)c1c[nH]c2ccccc12)Nc1ccc(F)cc1	0.1	-6.0	/	3.3	2.5	-4.2	/
CC(=O)Nc1cccc(-c2cc(N3CCN(CCO)CC3)n3nccc3n2)c1	-7.5	1.2	/	2.8	-10.3	/	/
CCCN1C(=O)/C(=C\C=C2/C=CN(CC)c3ccccc32)SC1=S	-45.6	11.4	1.7	2.1	13.9	-6.0	/
